Like-named read-outs stand apart in the source and are kept apart here.
Assays:
splenic DC = assay: Phenotype of splenic DC from glycolipid immunized mice; format: in vivo, mouse; details: 17.5 h and 44 h after immunization
[1] = biological target: T1, glycolipid/CD1d complexes on splenic APC (Mus musculus, UniProt P11609); format: in vivo; details: 1 μg i.v.
T1 sequence (P11609 22-336): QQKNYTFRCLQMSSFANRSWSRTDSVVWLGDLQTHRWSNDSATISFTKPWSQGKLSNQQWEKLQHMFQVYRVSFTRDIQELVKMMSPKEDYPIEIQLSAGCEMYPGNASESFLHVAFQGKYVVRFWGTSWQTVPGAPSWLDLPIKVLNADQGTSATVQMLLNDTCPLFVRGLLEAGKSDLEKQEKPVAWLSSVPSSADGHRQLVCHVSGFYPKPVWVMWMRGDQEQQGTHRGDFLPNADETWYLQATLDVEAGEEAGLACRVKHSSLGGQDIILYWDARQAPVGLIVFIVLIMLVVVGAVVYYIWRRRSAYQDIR
T1 sequence (P01887 21-119 partner): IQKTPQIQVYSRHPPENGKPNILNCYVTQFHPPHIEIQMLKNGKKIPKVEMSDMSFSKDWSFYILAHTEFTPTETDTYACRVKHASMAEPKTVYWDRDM
Summary of the method: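 At set times after i.v. immunization, spleens were collagenase D-digested at 37°C, treated with 5 mM EDTA for 5 min and strained. Cells were split into CD11c-enriched and depleted fractions with anti-CD11c magnetic beads. A dose range of each fraction was cultured with 1.2 hybridoma cells (2 × 10^5/well) without added antigen. Supernatant IL-2 was measured by sandwich ELISA.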

C57BL/6J mice = assay: Serum cytokine ELISA after i.v. injection of glycolipid; format: in vivo, mouse; details: 1 μg i.v.
Summary of the method: (§1)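 Glycolipid was dissolved at 100 μg/mL in DMSO, diluted in PBS, heated 56°C 10 min and vortexed. Glycolipid or vehicle was injected i.v. and mice bled at set times. Serum cytokines were quantified by sandwich ELISA with paired capture/detection mAbs.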

Vα14i NKT cells = assay: Ex vivo activation of Vα14i NKT cells after i.v. glycolipid; format: in vivo, mouse; details: 1 μg i.v.; for Vα14i NKT cell activation (percentage producing IFNγ, IL-4 and TNF; CD69 and CD40L expression): two hours after injection
Summary of the method: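 Mice received glycolipid i.v. (DMSO stock diluted in PBS, heated 56°C 10 min). Spleens were taken at 2 h, mechanically dissociated, filtered and red cells lysed. Cells were stained with mAbs together with CD1d tetramer in PBS/10% FCS at 4°C for 45 min and analysed by flow cytometry.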

[2] = biological target: Vα14i/Vβ8.2 TCR of 1.2 Vα14i NKT cell hybridoma (Mus musculus, UniProt A0A0B4J1J9+A0A0G2JG46+A0A140T8N6+P11609); assay: Equilibrium glycolipid/CD1d tetramer staining of 1.2 hybridoma; format: binding; details: glycolipid/CD1d tetramers
monoclonal antibody L317 = assay: L317 antibody binding to glycolipid/CD1d complexes; details: surface plasmon resonance
Summary of the method: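 Real-time binding of L317 to glycolipid-loaded CD1d was measured by surface plasmon resonance at 25°C. Kinetic parameters came from fitting specific sensorgrams.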

CD1d = biological target: T2, CD1d (Mus musculus, UniProt P11609); assay: Decay of glycolipids from CD1d measured by L317 binding; details: surface plasmon resonance, 25°C
T2 sequence (P11609 22-305 limits assumed): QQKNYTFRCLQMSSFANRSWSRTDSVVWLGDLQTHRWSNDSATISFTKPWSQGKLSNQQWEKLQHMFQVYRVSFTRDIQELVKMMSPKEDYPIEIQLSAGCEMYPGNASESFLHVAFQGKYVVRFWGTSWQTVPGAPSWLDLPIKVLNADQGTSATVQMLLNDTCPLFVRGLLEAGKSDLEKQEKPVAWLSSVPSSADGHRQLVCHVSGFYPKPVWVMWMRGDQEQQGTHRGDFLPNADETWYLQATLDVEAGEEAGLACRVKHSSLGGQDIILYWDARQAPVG
T2 sequence (P01887 21-119 partner): T1 sequence (P01887 21-119 partner)
Summary of the method: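 His-tagged mouse CD1d pulsed overnight with each glycolipid, then captured on Ni-charged NTA sensor chip channels; complexes allowed to decay for varied times before a saturating dose of αGalCer/CD1d-specific mAb L317 was flowed over. Binding was measured by surface plasmon resonance at 25°C and normalized to maximum binding for each antigen.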

NK cells = assay: NK cell trans-activation; format: in vivo, mouse; details: 1 μg i.v., 18 h after injection, liver and spleen
Summary of the method: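 Glycolipid (DMSO stock diluted in PBS) was given i.v. Liver was perfused via portal vein and mononuclear cells isolated at the 40/60% Percoll interface (900 g, 20 min); splenocytes were dissociated and red cells lysed. Cells were surface-stained at 4°C for 45 min, then permeabilized with Cytofix/Cytoperm for intracellular IFNγ staining and flow cytometry.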

1.2 Vα14i NKT hybridoma = assay: ERK1/2 phosphorylation in Vα14i NKT hybridoma after glycolipid-pulsed APCs; format: cell-based, mouse; details: 1.2 hybridoma; for extent of ERK1/2 phosphorylation: A20-CD1d cells as APCs
Summary of the method: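 A20-CD1d cells (10^6/ml) were pulsed 2 h with glycolipid (DMSO stock diluted in PBS), washed cold, and mixed with hybridoma cells at 4:1 on ice, then pelleted and warmed to 37°C for timed intervals. Cells were fixed in 4% PFA, stained for Thy1.2, permeabilized in 90% methanol and stained for ppERK1/2. Flow cytometry was gated on Thy1.2+ cells with t = 0 as negative control. Values are % ppERK+ (glycolipid) minus % ppERK+ (vehicle).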

CD40−/− mice = assay: Serum IFNγ in CD40-deficient mice; format: in vivo, mouse; details: 1 μg i.v., serum at 6 h and 24 h, versus C57BL/6
Summary of the method: as §1

[3] = APC harvested 1.5 h after immunization

SMILES	increased expression of CD80, CD86 and CD1d in splenic DC (splenic DC)	IL-2 release by 1.2 hybridoma with APC from immunized mice [1, 3]	IL-2 release by 1.2 hybridoma with APC from immunized mice ([1]; APC harvested 17.5 h and 44 h after immunization)	serum IFNγ level (C57BL/6J mice)	serum IL-4 level (C57BL/6J mice)	CD40L expression on Vα14i NKT cells (Vα14i NKT cells; 2 h after injection, spleen)	Vα14i NKT cell activation (percentage producing IFNγ, IL-4 and TNF; CD69 and CD40L expression) (Vα14i NKT cells)	tetramer binding to 1.2 hybridoma cells [2]	affinity of L317 for glycolipid bound to CD1d (monoclonal antibody L317)	t1/2 (dissociation of glycolipid from CD1d) (CD1d) [h]	t1/2 (dissociation of glycolipid from CD1d) (CD1d; listed as CD1d/OCH) [h]	IFNγ production by NK cells (trans-activation) (NK cells)	extent of ERK1/2 phosphorylation (1.2 Vα14i NKT hybridoma)	ERK1/2 phosphorylation (1.2 Vα14i NKT hybridoma; BMDCs or splenic B cells as APCs)	stability of complexes with CD1d in vivo ([1]; functional bioassay)	IFNγ levels in CD40-deficient mice (CD40−/− mice)	t1/2 (dissociation of glycolipid from CD1d) (CD1d; listed as CD1d/αGalCer) [h]
CCCCCCCCCCCCCCCCCCCCCCCC(=O)N[C@@H](COC1OC(CO)C(O)C(O)C1O)[C@H](O)[C@H](O)CCCCC (some centres unmarked) [OCH]	to the same extent as αGalCer	higher production of IL-2 than C-glycoside	considerably reduced compared to αGalCer and C-glycoside	relatively low levels of IFNγ	high levels of IL-4, equivalent to αGalCer	induced more CD40L than C-glycoside	less potent than αGalCer	barely able to bind	weaker	1.09	1.09 ± 0.63	Impaired NK cell trans-activation	indistinguishable	induced fewer 1.2 cells to phosphorylate ERK1/2 than αGalCer	–	–	–
CCCCCCCCCCCCCCCCCCCCCCCCCC(=O)N[C@@H](CO[C@H]1O[C@H](CO)[C@H](O)[C@H](O)[C@H]1O)[C@H](O)[C@H](O)CCCCCCCCCCCCCC [αGalCer, α-galactosyl ceramide]	–	best response	–	–	–	–	highest percentage	–	highest	5.043	–	highest percentage of IFNγ-expressing NK cells	dose-dependent increase in ppERK	–	much more stable in vivo than OCH	strongly reduced	5.043 ± 2.207

— publication PMC2834884 (Journal of immunology (Baltimore, Md. : 1950), 2009)
